Data on three molecules can be found in PMC9582731 (RSC Advances, 2022).

Data set [1] can be described thus: in vitro. It counts as cell-based. The settings on record: mouse.
Data set [2] deals with λ-carrageenan-induced mouse paw edema. The data set can be described thus: λ-carrageenan-induced mouse paw edema test. It counts as in vivo. The settings on record: 10 mg kg^−1 i.g., 2 h before λ-carrageenan, at 2–6 h, ICR mice. In outline:
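Test compound given at a low and a high dose, alongside a blank group, a carrageenan-only model group and an indomethacin positive-control group; paw swelling induced with λ-carrageenan.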
A general note: The carrageenan paw model is a standard test of acute inflammation.

Data set [3] has as its system λ-carrageenan-induced paw edema tissue. The data set can be described thus: H&E histological examination of paw edema tissue. The note with it: treated animals vs λ-carrageenan model group. It counts as in vivo, mice. In outline:
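Mice given λ-carrageenan to induce paw edema. Groups: blank, model, indomethacin (positive control), and test compound at low and high dose. Paw tissue was examined by H&E staining for histological change or by immunohistochemical staining for TNF-α, including bone.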

Data set [4] deals with acetic acid-induced writhing in mice. As to the kind of experiment: Acetic acid-induced writhing analgesic test. The note with it: 3 days, acetic acid i.p., Kunming mice. It counts as in vivo. A general note: Writhing tests count abdominal constrictions after an irritant is injected.

Broadly, the IC50 is the concentration needed to halve the response being measured. Low readings indicate greater potency in that assay, high ones weaker potency in that assay. Turning to `COc1ccc2c(c1)c(CC(=O)O)c(C)n2C(=O)c1ccc(Cl)cc1` [Indo, indomethacin], in data set [1], the IC50 is more than 100 µM. The “Effect on paw edema” value in data set [2] is given as “significantly inhibited the development of edema”. For the same molecule, in data set [3], the “Histological change of paw biopsies (H&E)” value is given as “a reduction in the λ-carrageenan-induced inflammatory response”.
Consider `COC1=C[C@@H]2[C@@H]3Cc4ccc(OC)c(O)c4[C@]2(CCN3C)CC1=O` [SIN, Sinomenine], for which the IC50 in data set [1] is more than 100 µM. For the same molecule, the “Effect on number of writhes” value in data set [4] (200 mg kg^−1 i.g.) was “almost no analgesic effects”.
`O=C(O)Cc1ccccc1Nc1c(Cl)cccc1Cl` [Voltaren]: the “Effect on number of writhes” value in data set [4] (19.5 mg kg^−1 i.g.) is listed as “reduce the number of writhes considerably”.
